We go through 27 molecules from ChEMBL document CHEMBL4837193 (Eur J Med Chem, 2021).

The structures appear in SMILES notation. Where only a bound is given, the exact number is not on record here.

One assay concerns HeLa. The experiment in a line: Antiproliferative activity against human HeLa cells assessed as cell growth inhibition after 48 hrs by MTT assay. The format is functional, cell-based. A digest of the protocol: (§1)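 Cells grown at 37 °C with CO2 in RPMI-1640 or DMEM plus 10% FBS. Seeded at 2 × 10³ per well, attached 24 h, then medium changed. Compound exposure 48 h at 37 °C, DMSO 0.1% as vehicle. MTT added and incubated a further 4 h. Crystals dissolved, absorbance read at 570 nm. IC50 from curve fitting, mean ± SD of three independent experiments.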
(Tetrazolium dyes change colour on reduction, which living cells bring about.)

In the next assay the test system is A549. Kind of assay: Antiproliferative activity against human A549 cells assessed as cell growth inhibition after 48 hrs by MTT assay. In kind it is functional, cell-based. Conditions: A549, 48 h. The essentials:
as §1

The test system of another assay is HCT-116. Kind of assay: Antiproliferative activity against human HCT-116 cells assessed as cell growth inhibition after 48 hrs by MTT assay. Conditions: HCT-116, 48 h. In kind it is functional, cell-based. The essentials:
as §1

Another assay deals with Tubulin. The experiment in a line: Inhibition of tubulin polymerization (unknown origin) measured afer 30 mins every 1 min for 20 mins by spectrophotometric method. The format is protein-complex assay, Homo sapiens. A digest of the protocol: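 Tubulin at 2 mg/mL in PEM buffer (100 mM PIPES pH 6.9, 1 mM MgCl2, 1 mM EGTA, 5% glycerol) preincubated on ice with compound or DMSO, then GTP added. After 0.5 h, A340 read every 1 min for 20 min at 37 °C. Plateau values used.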

The next assay has as its system HEK293. Kind of assay: Antiproliferative activity against human HEK293 cells assessed as cell growth inhibition after 48 hrs by MTT assay. The format is cell-based. Conditions: HEK293, 48 h. The essentials:
as §1

Another assay addresses Tubulin (Homo sapiens) (UniProt P68371+Q9H4B7+P0DPH7+P68366+Q13509+Q71U36+P04350+Q3ZCM7+P07437+P68363+Q9BQE3+Q6PEY2+Q13885+Q9BVA1+Q9BUF5). Kind of assay: Inhibition of tubulin polymerization (unknown origin) at 10 uM measured after 30 mins every 1 min for 20 mins by spectrophotometric method. The format is protein-complex assay. A digest of the protocol: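 Tubulin at 2 mg/mL in PEM buffer (100 mM PIPES pH 6.9, 1 mM MgCl2, 1 mM EGTA, 5% glycerol) preincubated on ice with compound or DMSO, then GTP added. After 0.5 h, A340 read every 1 min for 20 min at 37 °C. Plateau values used. Single-point inhibition at 10 µM; IC50 is the concentration halving polymerization at 20 min, mean ± SD of three experiments.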

The next assay concerns HT-29. The experiment in a line: Antiproliferative activity against human HT29 cells assessed as cell growth inhibition after 48 hrs by MTT assay. Conditions: HT-29, 48 h. In kind it is functional, cell-based.
The test system of a further assay is T47D. Kind of assay: Antiproliferative activity against human T47D cells assessed as cell growth inhibition after 48 hrs by MTT assay. The format is functional, cell-based.
The next assay concerns HepG2. Kind of assay: Antiproliferative activity against human HepG2 cells assessed as cell growth inhibition after 48 hrs by MTT assay. The format is functional, cell-based. Conditions: HepG2, 48 h. A digest of the protocol: as §1

One may read the IC50 as the concentration at which inhibition is half-maximal. Usually inhibition stands for the relative decrease from the control value, in per cent. Read a low inhibition as a response near the control.

Regarding `COc1cc(-c2ccnc3nc(-c4ccc(Cl)c(Cl)c4)nn23)cc(OC)c1OC`, the IC50 in the assay with HeLa was greater than 30 µM.

Take `COc1cc(-c2nc3nccc(-c4ccc(C(F)(F)F)cc4)n3n2)cc(OC)c1OC`: the half-maximal inhibitory concentration (IC50) in the assay on HeLa was greater than 30 µM.

Regarding `COc1cc(-c2ccnc3nc(-c4ccc(C)cc4)nn23)cc(OC)c1OC`, the IC50 in the assay with HeLa was greater than 30 µM.

Take `COc1cc(-c2nc3nccc(-c4ccco4)n3n2)cc(OC)c1OC`: the IC50 with HeLa is greater than 30 µM.

With `COc1cc(-c2nc3nccc(-c4cc5ccccc5oc4=O)n3n2)cc(OC)c1OC`, the IC50 with HeLa was greater than 30 µM.

Regarding `COc1cc(-c2nc3nccc(-c4ccc([N+](=O)[O-])cc4)n3n2)cc(OC)c1OC`, in the assay with HeLa, the concentration for half-maximal inhibition (IC50) is greater than 30 µM.

With `COc1cc(-c2nc3nccc(-c4ccc(N)cc4)n3n2)cc(OC)c1OC`, the 50% inhibitory concentration (IC50) in the assay on HeLa came out at 29.9 µM.

As to `COc1ccc(-c2ccnc3nc(-c4cc(OC)c(OC)c(OC)c4)nn23)cc1F`, in the assay with HeLa, the IC50 is greater than 30 µM.

In the case of `COc1cc(-c2nc3nccc(-c4ccc(C)cc4)n3n2)cc(OC)c1OC`, the concentration for half-maximal inhibition (IC50) with HeLa was greater than 30 µM.

For the molecule `COc1cc(-c2nc3nccc(-c4cccnc4)n3n2)cc(OC)c1OC`, the IC50 with HeLa was greater than 30 µM.

As to `COc1cc(-c2nc3nccc(-c4cc(OC)c(OC)c(OC)c4)n3n2)cc(OC)c1OC`, the IC50 in the assay on HeLa was greater than 30 µM.

For `COc1ccc(-c2ccnc3nc(-c4cc(OC)c(OC)c(OC)c4)nn23)cc1`, the IC50 in the assay on HeLa was greater than 30 µM.

Regarding `COc1ccc(-c2ccnc3nc(-c4cc(OC)c(OC)c(OC)c4)nn23)cc1Cl`, the IC50 with HeLa was greater than 30 µM.

Consider `COC(=O)c1ccc(-c2ccnc3nc(-c4cc(OC)c(OC)c(OC)c4)nn23)cc1`, for which the half-inhibitory concentration (IC50) in the assay with HeLa was greater than 30 µM.

Take `COc1ccc(-c2ccnc3nc(-c4cc(OC)c(OC)c(OC)c4)nn23)cc1OC`: in the assay on HeLa, the IC50 is greater than 30 µM.

In the case of `COc1cc(-c2nc3nccc(-c4ccc(Cl)c(Cl)c4)n3n2)cc(OC)c1OC`, in the assay on HeLa, the IC50 is greater than 30 µM.

Take `COc1ccc(-c2nc3nccc(-c4cc(OC)c(OC)c(OC)c4)n3n2)cc1N`: the half-inhibitory concentration (IC50) with A549 was 18.9 µM; with HCT-116 it was greater than 100 µM; at Tubulin, 12.2 µM; with HEK293 it was greater than 100 µM; with HeLa it was 0.11 µM; in the assay with HT-29, 83 µM. For the same molecule, the values for the IC50 in the assay with T47D and with HepG2 were 6.51 µM and 21.1 µM, respectively. On Tubulin (Homo sapiens), this molecule returned an inhibition of 49%.

With `COc1ccc(-c2ccnc3nc(-c4cc(OC)c(OC)c(OC)c4)nn23)cc1N`, the half-maximal inhibitory concentration (IC50) with A549 was greater than 100 µM; in the assay with HCT-116, 91.1 µM; in the assay with HEK293 it was greater than 100 µM; with HeLa, 0.4 µM; in the assay on HT-29 it was 11.5 µM; with T47D, greater than 100 µM. Moreover, in the assay with HepG2, the concentration for half-maximal inhibition (IC50) came to 41.2 µM. Also, the inhibition against Tubulin (Homo sapiens) was found to be 12%.

Take `COc1cc(-c2nc3nccc(-c4cccs4)n3n2)cc(OC)c1OC`: the IC50 in the assay on HeLa was greater than 30 µM.

In the case of `COc1cc(-c2nc3nccc(-c4cc(Cl)c(NC(C)=O)c(Cl)c4)n3n2)cc(OC)c1OC`, in the assay on HeLa, the half-inhibitory concentration (IC50) was greater than 30 µM.

With `COc1ccc(/C=C\c2cc(OC)c(OC)c(OC)c2)cc1O` [COMBRETASTATIN A4], the 50% inhibitory concentration (IC50) with T47D was found to be 0.027 µM; in the assay on HepG2, 5.29 µM.

On to `COc1cc(-c2nc3nccc(-c4cccc5ccccc45)n3n2)cc(OC)c1OC`, for which, in the assay with HeLa, the 50% inhibitory concentration (IC50) was determined as 28.6 µM.

As to `COc1ccc(-c2nc3nccc(-c4cc(OC)c(OC)c(OC)c4)n3n2)cc1`, in the assay on HeLa, the IC50 is 0.9 µM.

Regarding `COc1ccc(-c2ccnc3nc(-c4cc(OC)c(OC)c(OC)c4)nn23)cc1[N+](=O)[O-]`, the IC50 in the assay with HeLa is greater than 30 µM.

Turning to `COc1ccc(-c2nc3nccc(-c4cc(OC)c(OC)c(OC)c4)n3n2)cc1NC(C)=O`, the half-inhibitory concentration (IC50) with A549 is 34.6 µM; in the assay with HCT-116, 22.4 µM; with HEK293 it was 82.1 µM; in the assay with HeLa it was 0.28 µM; in the assay on HT-29, 1.66 µM; with T47D, 5.67 µM. For the same molecule, the IC50 in the assay with HepG2 is greater than 100 µM. The same molecule registered an inhibition on Tubulin (Homo sapiens) of 16%.

Take `COc1cc(-c2nc3nccc(-c4ccccc4C)n3n2)cc(OC)c1OC`: the IC50 in the assay with HeLa was greater than 30 µM.

Take `COc1cc(-c2nc3nccc(-c4ccc(NC(C)=O)cc4)n3n2)cc(OC)c1OC`: the IC50 in the assay with HeLa is 22.2 µM.
